The values that follow come from PMC11844196 (Journal of Experimental Pharmacology, 2025).

One experiment relates to MDA-MB-231 cells. As to the kind of experiment: PrestoBlue cytotoxicity assay. Type of experiment: cell-based. The settings on record: Homo sapiens, MDA-MB-231, 24 h, read-out: IC50 Value MDA-MB-231. In outline: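 Cells plated at 10,000 cells/well and incubated 24 h at 37°C, 5% CO2. MCF 10A were grown in MEBM to 70–80% confluency. Treated for 24 h with eight concentrations (250, 125, 62.5, 31.25, 15.625, 7.8125, 3.9, 1.95 µg/mL) in three parallel experiments, with cisplatin as positive control.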

The next experiment concerns MCF7 cells. As to the kind of experiment: Cell morphology after treatment. Format: cell-based, human.

SMILES strings stand for the structures.

By IC50 is commonly meant the midpoint of a concentration-inhibition curve.

For `CC[C@H](CC[C@@H](C)[C@H]1CC[C@H]2[C@@H]3CC=C4C[C@@H](O)CC[C@]4(C)[C@H]3CC[C@]12C)C(C)C` [β-sitosterol], the IC50 in the experiment on MDA-MB-231 cells was over 250 µg/mL. The “Cell morphology (apoptosis signs)” value in the experiment with MCF7 cells is “cell blebbing indicative of apoptotic process”.
